# Bioassay records as filed in PubChem BioAssay.
# The sample as a whole holds a higher share of hits than the screen did.
# T cruzi inh: blocks replication of Trypanosoma cruzi; T. cruzi beta-gal in NIH3T3, luminescence, 90 h; inhibition, % (concentration not given with the values); 300,000 tested, 1.4% active; AID 1885;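 active = mean inhibition across valid replicates above about 55%, limit read from the data; inconclusive = mean below that limit but half or more replicates reach it; inactive = mean below it, under half of replicates reach it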;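 also: signal also drops with host cell toxicity which is not excluded here; 0% = plate median of DMSO wells and 100% = zero luminescence signal; higher percent means less beta-gal luminescence so fewer parasites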
#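 compound dosing = single 50 nL compound addition per well in DMSO | material = NIH/3T3 host cells with β-galactosidase reporter T. cruzi | input = 5,000 host fibroblasts per well | timing = ≥90 h infection period, 3 h prior cell attachment | read-out basis = percent inhibition of parasite-derived β-gal signal | detection = GalScreen β-gal luminescence, detergent lysis, 60 min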
# PolyA inh: yeast polyadenylation inhibition; S. cerevisiae SKY197-pL101 polyadenylation reporter, beta-gal luminescence; efflux-impaired pdr1/pdr3 knockout yeast; score 100 = 6 SD above DMSO; activity score, % at 12 µM; 300,000 tested, 0.02% active; AID 1875;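 active = lowest replicate activity score at least 50, where 100 means six control SD above control mean; inconclusive = lowest score under 50 but half or more replicates reach 50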;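 also: yeast exposed to compound for 9 h at 30 °C; higher score means more reporter readthrough which indicates perturbed polyadenylation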
# Calb FLC: affects C. albicans growth with fluconazole; C. albicans CaCi-2 + fluconazole, Alamar Blue growth, 48 h; AID 1979; 300,000 tested, 0.57% active; growth inhibition, % (test concentration not listed);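 active = growth inhibition above about 58% in most replicates, limit read from the data, passing the limit was not always enough; inconclusive = exactly half the replicates above a set limit; inactive = most replicates below a set limit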;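 also: all wells also contain fluconazole at 8 µg/ml as a sub-toxic cotreatment; 0% = median of DMSO wells and 100% = median of geldanamycin control wells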
# NALP3 yeast inh: inhibitors of NALP3 inflammasome in yeast | Yeast reconstituted NLRP3/ASC/caspase-1, beta-gal luminescence, 24 h | AID 2825 | 330,000 tested, 0.39% active | inhibition, % at 10 µM;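 active = inhibition of 50% or more; inactive = inhibition below 50%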;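 also: plate controls were induced DMSO wells for no effect and uninduced yeast grown without galactose for full effect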
# NALP1 yeast inh: inhibitors of NALP1 inflammasome in yeast; S. cerevisiae NALP1/ASC/caspase-1 growth, X-gal OD620, 72 h; inhibition, % at 10 µM; 280,000 tested, 0.61% active; AID 2071; in the data active = inhibition mostly above about 24%, no sharp cut-off; inactive = mostly below about 32%
# L major viab: Leishmania major promastigote growth inhibition | Leishmania major promastigotes, resazurin fluorescence viability | inhibition, % at 10 µM | 200,000 tested, 9% active; in the data active = inhibition above about 50%;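 also: promastigotes grown with compound for 44 hours at 28 °C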
# * marks the source's active call; other numbers are inactive results; ? = inconclusive; nt = not tested or not shown.
SMILES,T cruzi inh,PolyA inh,Calb FLC,NALP3 yeast inh,NALP1 yeast inh,L major viab
CCN1CCCc2cc(CN(CCN3CCOCC3)C(=S)Nc3ccccc3OC)ccc21,57*,-14,1,8,-4,20
COc1ccc(C(=O)CC(=O)c2ccc(OC)cc2)cc1,-12,-10,1,39,9,nt
CCCCOC(=O)CSC1=C(C#N)C(c2ccc3c(c2)OCO3)CC(=O)N1 (configuration not stated),15,2,0,23,16,20
Cc1ccnc(NC(=O)c2ccc([N+](=O)[O-])s2)c1,55*,-5,20,3,3,nt
Cc1c(C(=O)N(C)C2CCCCC2)sc2ncnc(N3CCN(c4ccccc4)CC3)c12,-1,-3,-10,17,-7,nt
O=C1CC(/C=C/c2ccco2)=Nc2ccccc2N1,5,4,4,19,9,-1
C[C@H](CO)N1C[C@H](C)[C@@H](CN(C)C(=O)Nc2ccc(C(F)(F)F)cc2)Oc2ccc(NS(=O)(=O)c3cn(C)cn3)cc2C1=O,nt,nt,nt,1,nt,nt
O=C(O)c1cc(-c2ccc(/C=C3\NC(=O)N(c4ccc(Cl)cc4)C3=O)o2)ccc1Cl,-25,2,-18,12,15,-5
CCc1ccc(/C=C2\SC(=S)N(CCCC(=O)Nc3ccccn3)C2=O)cc1,62*,-6,-3,17,-9,-2
CC(/C=C/c1ccccc1)=N/NC(=O)Cn1nnc(N)n1,7,-3,-5,18,nt,nt
CC(C)CN1CCN(C(=O)CCc2nnc(Cc3c[nH]c4ccccc34)o2)[C@@H](C)C1=O,-12,10,20,12,-2,nt
COc1ccccc1-n1cc(CN2CCCC(CO)(Cc3cccc(Cl)c3)C2)cn1 (configuration not stated),?,6,-3,20,15,27
Cc1csc(SC(C)C(=O)Nc2ccccc2C)n1 (configuration not stated),nt,nt,nt,12,nt,nt
COCCn1c(SCC(=O)N(C)c2ccccc2)nc2c([nH]c3ccccc32)c1=O,-6,-6,3,11,19,nt
COc1ccc(OC)c(C(=O)c2ccc(C(=O)Nc3cccc4ccccc34)cc2)c1,-18,24,-10,8,9,55*
O=S(=O)(c1ccc(F)c(F)c1)N1CCN(Cc2ccc3c(c2)OCO3)CC1,9,6,18,26,22,78*
CCOC(=O)c1c(C)[nH]c(C)c1C(=O)CN1C(=O)NC(CC(C)C)C1=O (configuration not stated),-1,5,12,16,27,0
CCOc1ccc(-c2nnc(SCc3nnc(-c4ccccc4)o3)n2-c2ccccc2F)cc1,17,2,59,15,-8,99*
CCOc1ccccc1CNCC1CCCO1 (configuration not stated),-14,7,17,7,36,nt
COc1ccc(C2(C)NC(=O)N(CC(=O)NC3CCCC3)C2=O)cc1OC (configuration not stated),nt,nt,nt,-2,nt,nt
COc1cc(-c2nc(-c3ccccc3)c(-c3cccs3)[nH]2)cc(OC)c1OC,62*,-14,2,-15,11,90*
O=C(Nc1ccc(Cc2ccncc2)cc1)c1cccc([N+](=O)[O-])c1,-4,-2,-3,-5,19,74*
COc1cccc(-c2nnc3sc(-c4ccccc4)nn23)c1,11,-13,24,32,9,-10
Cc1ccc(C(=O)Nc2cc([N+](=O)[O-])ccc2C)cc1,-12,-15,-6,13,2,0
Cc1ccc2oc(-c3cccc(NC(=S)NC(=O)c4cccs4)c3)nc2c1,-1,-10,37,0,-9,-2
SMILES,T cruzi inh,PolyA inh,Calb FLC,NALP3 yeast inh,NALP1 yeast inh,L major viab
COc1ccc(S(=O)(=O)N(CC(=O)NCC2CCCO2)Cc2ccccc2)cc1C (configuration not stated),0,-14,3,2,20,nt
Nc1nnc(SCC(=O)OCC(=O)NC23CC4CC(CC(C4)C2)C3)s1,-29,-1,0,7,-1,11
Cc1ccc(CN2CCN(CC(=O)N=Nc3c(O)[nH]c4ccccc34)CC2)cc1,58*,0,-3,2,33,100*
Cc1nnc(SCC(=O)NC2CC2)n1-c1ccccc1,-20,14,3,-2,-10,nt
Cc1ccc(S(=O)(=O)NCC(C)n2nc(C)cc2C)cc1 (configuration not stated),-17,-4,2,1,16,nt
Cc1nnsc1C(=O)NNS(=O)(=O)c1cc(C(F)(F)F)cc(C(F)(F)F)c1,-9,16,7,-4,19,nt
O=C(CCS(=O)(=O)c1ccccc1)Nc1nc(-c2ccccn2)cs1,-108,-6,-4,1,nt,92*
CC(C(=O)N1CCc2ccccc21)N(C)CC(=O)Nc1ccccc1Cl (configuration not stated),nt,nt,nt,10,nt,nt
CCn1nc(C)cc1-c1nnc(Sc2ncc([N+](=O)[O-])s2)n1C,61*,-56,0,24,24,nt
COc1ccc(S(=O)(=O)N2CCN(c3ncccn3)CC2)cc1,2,1,0,26,nt,nt
C=CCNC(=O)/C(C#N)=C/c1c(C)nn(-c2ccc(Cl)cc2)c1Cl,1,-21,-12,16,17,89*
Clc1cc(Br)ccc1OCCn1ccnc1,7,5,39,22,39,28
CN(C1CCCC1)C1CCN(C(=S)Nc2cc(F)cc(F)c2)CC1,18,-9,-3,14,20,77*
CCOc1ccc(NC(=S)N2CCc3cc(OC)c(OC)cc3C2COc2ccc3c(C)cc(=O)oc3c2)cc1 (configuration not stated),47,-13,-3,8,5,19
Cc1ccc(CC2CC(=O)N(CCc3ccc4c(c3)OCO4)C2=O)cc1 (configuration not stated),30,-2,-30,-5,13,60*
Cc1ccc2nc(/C(C#N)=C\c3ccc(N4CCOCC4)o3)[nH]c2c1,43,?,9,17,22,26
CCOc1cc(NC(=S)Nc2ccccc2)c(OCC)cc1NC(=O)c1ccc(OC)cc1,29,-16,2,13,13,96*
O=C(/C=C/c1cccc(Cl)c1)N1CCC(Cc2ccccc2)CC1,3,8,1,16,19,50*
CCN(CC)CC(C(=O)N(CC)CC)P(=O)(c1ccccc1)c1ccccc1 (configuration not stated),-14,32,-2,21,42*,5
O=C(c1cccs1)N1CCC(N2CCN(c3ccccc3)CC2)CC1,-35,-12,-1,2,17,86*
O=C(C[n+]1cc(-c2ccc(F)cc2)n2c1CCC2)N1c2ccccc2Sc2ccccc21,46,-8,23,3,32,91*
CCOc1ccc(/C=N/NC(=O)c2[nH]ncc2Br)c(O)c1,55*,31,114*,31,15,99*
Cc1ccc(NC(=O)[C@@H]2CCCN2C(=O)[C@@H]2Cc3ccccc3CN2)c(C)c1,-3,-6,-18,2,20,nt
CN=C1S/C(=C\c2cc(C)n(-c3ccccc3F)c2C)C(=O)N1C,4,14,53,27,26,62*
O=C1c2ccccc2C(=O)N1Nc1ccccc1,12,9,0,17,-1,33
